Data: ChEMBL document CHEMBL4689842, “EUbOPEN Chemogenomics Library wave 1” (2021)

Test system: HEK-293T
Experiment: Multiplex assay against HEK293T;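 for Population Tubulin-Different-Phenotype (%): share of the cells with healthy nuclei that show this phenotype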
Format: toxicity, cell-based
Conditions: human
Procedure, shortened: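 On a CQ1 microscope at 37°C and 5% CO2, live cells were imaged after compound addition. They had been stained at seeding with Hoechst33342, BioTracker Green Microtubule Cytoskeleton Dye, MitoTracker Red and Annexin V Alexa Fluor 680. CellPathfinder machine-learning gating assigned cells to Hoechst high-intensity objects or normal cells, normal cells to healthy, pyknosed or fragmented nuclei, and pyknosed cells to mitotic or apoptotic. Tubulin, mitochondrial-mass and membrane-permeability phenotypes are per cents of healthy-nucleus cells.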

[1] = 12 h, 1 µM, compound concentration 1 uM, replicate 1
[2] = 12 h, 1 µM, compound concentration 1 uM, replicate 2
[3] = 12 h, 10 µM, compound concentration 10 uM, replicate 1
[4] = 12 h, 10 µM, compound concentration 10 uM, replicate 2
[5] = 24 h, 1 µM, compound concentration 1 uM, replicate 1
[6] = 24 h, 1 µM, compound concentration 1 uM, replicate 2
[7] = 24 h, 10 µM, compound concentration 10 uM, replicate 1
[8] = 24 h, 10 µM, compound concentration 10 uM, replicate 2
[9] = 48 h, 1 µM, compound concentration 1 uM, replicate 1
[10] = 48 h, 1 µM, compound concentration 1 uM, replicate 2
[11] = 48 h, 10 µM, compound concentration 10 uM, replicate 1
[12] = 48 h, 10 µM, compound concentration 10 uM, replicate 2

COc1ccc(S(=O)(=O)N(CCO)c2ccccc2CN(C)C/C=C/c2ccc(Cl)cc2)cc1.O=P(O)(O)O
Population Apoptotic (%) [1]: 42%
Population Fragmented Nuclei (%) [1]: 11%
Population Healthy Nuclei (%) [1]: 28%
Population Hoechst High Intensity Objects (%) [1]: 16%
Population Membrane Permeable-Phenotype (%) [1]: 6%
Population Mitochondria Different-Phenotype (%) [1]: 79%
Population Mitotic Cells (%) [1]: 57%
Population Normal (%) [1]: 83%
Population Pyknosed Nuclei (%) [1]: 59%
Population Tubulin-Different-Phenotype (%) [1]: 87%
Total Cell Count [1]: 585
Population Apoptotic (%) [2]: 35%
Population Fragmented Nuclei (%) [2]: 1%
Population Healthy Nuclei (%) [2]: 67%
Population Hoechst High Intensity Objects (%) [2]: 7%
Population Membrane Permeable-Phenotype (%) [2]: 3%
Population Mitochondria Different-Phenotype (%) [2]: 90%
Population Mitotic Cells (%) [2]: 64%
Population Normal (%) [2]: 92%
Population Pyknosed Nuclei (%) [2]: 30%
Population Tubulin-Different-Phenotype (%) [2]: 90%
Total Cell Count [2]: 929
Population Apoptotic (%) [3]: 14%
Population Fragmented Nuclei (%) [3]: 11%
Population Healthy Nuclei (%) [3]: 67%
Population Hoechst High Intensity Objects (%) [3]: 8%
Population Membrane Permeable-Phenotype (%) [3]: 6%
Population Mitochondria Different-Phenotype (%) [3]: 9%
Population Mitotic Cells (%) [3]: 85%
Population Normal (%) [3]: 91%
Population Pyknosed Nuclei (%) [3]: 21%
Population Tubulin-Different-Phenotype (%) [3]: 25%
Total Cell Count [3]: 633
Population Apoptotic (%) [4]: 13%
Population Fragmented Nuclei (%) [4]: 6%
Population Healthy Nuclei (%) [4]: 87%
Population Hoechst High Intensity Objects (%) [4]: 3%
Population Mitochondria Different-Phenotype (%) [4]: 21%
Population Mitotic Cells (%) [4]: 86%
Population Normal (%) [4]: 96%
Population Pyknosed Nuclei (%) [4]: 6%
Population Tubulin-Different-Phenotype (%) [4]: 36%
Total Cell Count [4]: 1412
Population Apoptotic (%) [5]: 61%
Population Fragmented Nuclei (%) [5]: 13%
Population Healthy Nuclei (%) [5]: 25%
Population Hoechst High Intensity Objects (%) [5]: 18%
Population Membrane Permeable-Phenotype (%) [5]: 7%
Population Mitochondria Different-Phenotype (%) [5]: 81%
Population Mitotic Cells (%) [5]: 38%
Population Normal (%) [5]: 81%
Population Pyknosed Nuclei (%) [5]: 60%
Population Tubulin-Different-Phenotype (%) [5]: 85%
Total Cell Count [5]: 551
Population Apoptotic (%) [6]: 43%
Population Fragmented Nuclei (%) [6]: 1%
Population Healthy Nuclei (%) [6]: 59%
Population Hoechst High Intensity Objects (%) [6]: 10%
Population Membrane Permeable-Phenotype (%) [6]: 2%
Population Mitochondria Different-Phenotype (%) [6]: 95%
Population Mitotic Cells (%) [6]: 56%
Population Normal (%) [6]: 89%
Population Pyknosed Nuclei (%) [6]: 38%
Population Tubulin-Different-Phenotype (%) [6]: 77%
Total Cell Count [6]: 913
Population Apoptotic (%) [7]: 17%
Population Fragmented Nuclei (%) [7]: 8%
Population Healthy Nuclei (%) [7]: 80%
Population Hoechst High Intensity Objects (%) [7]: 6%
Population Membrane Permeable-Phenotype (%) [7]: 10%
Population Mitochondria Different-Phenotype (%) [7]: 8%
Population Mitotic Cells (%) [7]: 82%
Population Normal (%) [7]: 93%
Population Pyknosed Nuclei (%) [7]: 11%
Population Tubulin-Different-Phenotype (%) [7]: 31%
Total Cell Count [7]: 745
Population Apoptotic (%) [8]: 5%
Population Fragmented Nuclei (%) [8]: 15%
Population Hoechst High Intensity Objects (%) [8]: 2%
Population Mitotic Cells (%) [8]: 94%
Population Normal (%) [8]: 97%
Population Pyknosed Nuclei (%) [8]: 4%
Population Tubulin-Different-Phenotype (%) [8]: 37%
Total Cell Count [8]: 2203

S=C(NCCCc1c[nH]cn1)NCCCN(Cc1ccc(Cl)c(Cl)c1)c1ccc(Br)cn1
Population Apoptotic (%) [1]: 47%
Population Fragmented Nuclei (%) [1]: 8%
Population Healthy Nuclei (%) [1]: 41%
Population Hoechst High Intensity Objects (%) [1]: 11%
Population Membrane Permeable-Phenotype (%) [1]: 4%
Population Mitochondria Different-Phenotype (%) [1]: 83%
Population Mitotic Cells (%) [1]: 52%
Population Normal (%) [1]: 88%
Population Pyknosed Nuclei (%) [1]: 49%
Population Tubulin-Different-Phenotype (%) [1]: 67%
Total Cell Count [1]: 310
Population Apoptotic (%) [2]: 19%
Population Fragmented Nuclei (%) [2]: 5%
Population Healthy Nuclei (%) [2]: 44%
Population Hoechst High Intensity Objects (%) [2]: 3%
Population Membrane Permeable-Phenotype (%) [2]: 22%
Population Mitochondria Different-Phenotype (%) [2]: 29%
Population Mitotic Cells (%) [2]: 80%
Population Normal (%) [2]: 96%
Population Pyknosed Nuclei (%) [2]: 50%
Population Tubulin-Different-Phenotype (%) [2]: 54%
Total Cell Count [2]: 240
Population Apoptotic (%) [3]: 88%
Population Fragmented Nuclei (%) [3]: 6%
Population Healthy Nuclei (%) [3]: 2%
Population Hoechst High Intensity Objects (%) [3]: 13%
Population Membrane Permeable-Phenotype (%) [3]: 22%
Population Mitochondria Different-Phenotype (%) [3]: 66%
Population Mitotic Cells (%) [3]: 11%
Population Normal (%) [3]: 86%
Population Tubulin-Different-Phenotype (%) [3]: 77%
Total Cell Count [3]: 356
Population Apoptotic (%) [4]: 84%
Population Fragmented Nuclei (%) [4]: 5%
Population Healthy Nuclei (%) [4]: 3%
Population Hoechst High Intensity Objects (%) [4]: 6%
Population Membrane Permeable-Phenotype (%) [4]: 37%
Population Mitochondria Different-Phenotype (%) [4]: 50%
Population Mitotic Cells (%) [4]: 15%
Population Normal (%) [4]: 93%
Population Pyknosed Nuclei (%) [4]: 90%
Population Tubulin-Different-Phenotype (%) [4]: 100%
Total Cell Count [4]: 220
Population Apoptotic (%) [5]: 61%
Population Fragmented Nuclei (%) [5]: 13%
Population Healthy Nuclei (%) [5]: 31%
Population Hoechst High Intensity Objects (%) [5]: 15%
Population Membrane Permeable-Phenotype (%) [5]: 8%
Population Mitochondria Different-Phenotype (%) [5]: 73%
Population Mitotic Cells (%) [5]: 38%
Population Normal (%) [5]: 84%
Population Tubulin-Different-Phenotype (%) [5]: 73%
Total Cell Count [5]: 308
Population Apoptotic (%) [6]: 20%
Population Fragmented Nuclei (%) [6]: 4%
Population Healthy Nuclei (%) [6]: 40%
Population Hoechst High Intensity Objects (%) [6]: 6%
Population Membrane Permeable-Phenotype (%) [6]: 28%
Population Mitochondria Different-Phenotype (%) [6]: 17%
Population Mitotic Cells (%) [6]: 79%
Population Normal (%) [6]: 93%
Population Pyknosed Nuclei (%) [6]: 54%
Population Tubulin-Different-Phenotype (%) [6]: 52%
Total Cell Count [6]: 239
Population Apoptotic (%) [7]: 82%
Population Fragmented Nuclei (%) [7]: 8%
Population Healthy Nuclei (%) [7]: 2%
Population Hoechst High Intensity Objects (%) [7]: 14%
Population Mitochondria Different-Phenotype (%) [7]: 85%
Population Mitotic Cells (%) [7]: 17%
Population Normal (%) [7]: 85%
Population Pyknosed Nuclei (%) [7]: 89%
Total Cell Count [7]: 366
Population Apoptotic (%) [8]: 81%
Population Fragmented Nuclei (%) [8]: 7%
Population Healthy Nuclei (%) [8]: 4%
Population Hoechst High Intensity Objects (%) [8]: 12%
Population Membrane Permeable-Phenotype (%) [8]: 0%
Population Mitochondria Different-Phenotype (%) [8]: 22%
Population Mitotic Cells (%) [8]: 18%
Population Normal (%) [8]: 87%
Population Pyknosed Nuclei (%) [8]: 87%
Population Tubulin-Different-Phenotype (%) [8]: 100%
Total Cell Count [8]: 231
Population Apoptotic (%) [9]: 49%
Population Fragmented Nuclei (%) [9]: 19%
Population Healthy Nuclei (%) [9]: 4%
Population Hoechst High Intensity Objects (%) [9]: 23%
Population Membrane Permeable-Phenotype (%) [9]: 41%
Population Mitochondria Different-Phenotype (%) [9]: 50%
Population Mitotic Cells (%) [9]: 50%
Population Normal (%) [9]: 76%
Population Pyknosed Nuclei (%) [9]: 75%
Population Tubulin-Different-Phenotype (%) [9]: 83%
Total Cell Count [9]: 320
Population Apoptotic (%) [10]: 35%
Population Fragmented Nuclei (%) [10]: 5%
Population Healthy Nuclei (%) [10]: 26%
Population Hoechst High Intensity Objects (%) [10]: 13%
Population Membrane Permeable-Phenotype (%) [10]: 33%
Population Mitochondria Different-Phenotype (%) [10]: 20%
Population Mitotic Cells (%) [10]: 64%
Population Normal (%) [10]: 86%
Population Pyknosed Nuclei (%) [10]: 67%
Population Tubulin-Different-Phenotype (%) [10]: 53%
Total Cell Count [10]: 234
Population Apoptotic (%) [11]: 71%
Population Fragmented Nuclei (%) [11]: 11%
Population Healthy Nuclei (%) [11]: 0%
Population Hoechst High Intensity Objects (%) [11]: 17%
Population Membrane Permeable-Phenotype (%) [11]: 0%
Population Mitochondria Different-Phenotype (%) [11]: 100%
Population Mitotic Cells (%) [11]: 28%
Population Normal (%) [11]: 82%
Population Pyknosed Nuclei (%) [11]: 87%
Total Cell Count [11]: 369
Population Apoptotic (%) [12]: 87%
Population Fragmented Nuclei (%) [12]: 15%
Population Healthy Nuclei (%) [12]: 9%
Population Hoechst High Intensity Objects (%) [12]: 9%
Population Membrane Permeable-Phenotype (%) [12]: 5%
Population Mitochondria Different-Phenotype (%) [12]: 75%
Population Mitotic Cells (%) [12]: 12%
Population Normal (%) [12]: 90%
Population Pyknosed Nuclei (%) [12]: 74%
Population Tubulin-Different-Phenotype (%) [12]: 100%
Total Cell Count [12]: 230
